Most compounds without a hit are left out; they make up all but 2.5% or so of the library.
SENP6 inh: SENP6 protease inhibitors, primary screen, biochemical, luminescence, uHTS; Recombinant SENP6 catalytic domain, aminoluciferin luminescence; inhibition, % at 10 µM; AID 2599, 2010; actives 1.8% (n = 330,000);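 active = inhibition above about 50% at the single tested dose, limit read from the data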
SENP1 FRET inh: human SENP1 catalytic domain inhibitors, primary screen, biochemical, FRET, uHTS; recombinant SENP1 catalytic domain, CyPet-SUMO1-YPet FRET cleavage; inhibition, % at 10 µM; actives 0.21% (n = 360,000);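 active = inhibition at least 30% at 10 µM, raw YFP signal under a set limit, fluorescence ratio 0.5 to 1.5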
Target sequence (Q9P0U3 419-644 limits assumed): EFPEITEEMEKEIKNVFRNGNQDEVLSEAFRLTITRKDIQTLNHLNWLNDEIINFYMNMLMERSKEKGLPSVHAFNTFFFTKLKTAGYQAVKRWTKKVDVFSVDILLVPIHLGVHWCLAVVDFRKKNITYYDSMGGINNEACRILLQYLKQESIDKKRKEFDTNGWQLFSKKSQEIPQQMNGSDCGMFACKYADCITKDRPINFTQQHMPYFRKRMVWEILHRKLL
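System: Recombinant human SENP1 catalytic domain, His6-tagged | Incubation: Enzyme reaction for 50 min at room temperature, dark | Medium: Tris pH 8 with BME, BSA, NP40 and catalase | Also added: 25 nM SUMO1 FRET substrate | Compound: 10 µM single point, 0.5% DMSO | Measured by: FRET fluorescence in CFP and YFP emission channels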
SENP8 block-1: SENP8 protease inhibitors, primary screen, biochemical, luminescence; Sentrin-specific protease 8 (Homo sapiens), Q96LD8; purified SENP8, Z-RLRGG-aminoluciferin cleavage; inhibition, % at 10 µM; actives 1.2% (n = 330,000); AID 2540, 2010; in the data active = inhibition above about 50%
Target sequence (Q96LD8 whole entry, looked up): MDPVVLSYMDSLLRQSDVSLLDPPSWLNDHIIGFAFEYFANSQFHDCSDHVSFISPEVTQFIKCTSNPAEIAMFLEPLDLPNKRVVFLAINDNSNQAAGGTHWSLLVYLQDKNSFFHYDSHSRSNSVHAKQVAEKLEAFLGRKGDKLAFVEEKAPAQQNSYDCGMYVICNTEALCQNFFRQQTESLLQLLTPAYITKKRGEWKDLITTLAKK
SENP8 block-2: human SENP8 protease inhibitors, primary screen, biochemical, fluorescence, Nedd8 protein substrate, uHTS; Sentrin-specific protease 8 (Homo sapiens), Q96LD8; recombinant SENP8; inhibition, % at 20 µM; actives 0.64% (n = 360,000); in the data active = inhibition mostly above about 40%, no sharp cut-off; inactive = mostly below about 27%
SENP7 block: SENP7 protease inhibitors, primary screen, biochemical, luminescence, uHTS. inhibition, % at 5 µM. actives 1.5% (n = 330,000). Sentrin-specific protease 7 (Homo sapiens), Q9BQF6. recombinant SENP7, Z-RLRGG-aminoluciferin luminescence, 40 min;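 active = inhibition above about 50% at the single test dose, limit read from the data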
SENP8 confirm: SENP8 protease inhibitors, retest, confirmation, biochemical, luminescence, single concentration; shares compounds with SENP7 block; Recombinant SENP8, Z-RLRGG-aminoluciferin luminescence, 60 min; inhibition, % at 12.5 µM; actives 40% (n = 6,200); AID 488912, 2010;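 active = mean inhibition across replicates above about 50%, limit read from the data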
SENP6 conf: SENP6 protease inhibitors, confirmation, biochemical, luminescence, single concentration. inhibition, % at 12.5 µM. recombinant SENP6, Z-RLRGG-aminoluciferin luminescence. shares compounds with SENP7 block. actives 58% (n = 6,200)
SENP7 conf: SENP7 protease inhibitors, retest, confirmation, biochemical, luminescence, single concentration; AID 488917, 2010; actives 69% (n = 6,200); inhibition, % at 12.5 µM; recombinant SENP7, Z-RLRGG-aminoluciferin luminescence, 40 min; shares compounds with SENP7 block
Casp3 select: caspase-3 protease inhibitors, confirmation, selectivity assay for SENP inhibitor project, biochemical, single concentration; AID 488918, 2010; purified caspase-3, Z-DEVD-aminoluciferin luminescence, 60 min; shares compounds with SENP7 block; inhibition, % at 12.5 µM; actives 60% (n = 6,200);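 active = mean inhibition above about 50%, limit read from the data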
Target sequence (P42574 28-227 limits assumed): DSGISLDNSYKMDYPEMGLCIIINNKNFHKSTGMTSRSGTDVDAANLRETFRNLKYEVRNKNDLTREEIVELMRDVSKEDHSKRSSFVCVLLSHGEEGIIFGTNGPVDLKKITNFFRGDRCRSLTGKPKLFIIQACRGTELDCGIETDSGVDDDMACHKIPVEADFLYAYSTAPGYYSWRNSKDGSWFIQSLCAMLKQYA
Luc interf: counter-screen for SENP inhibitors: luminescence interference; shares compounds with SENP7 block; Pre-incubated SENP8/Z-RLRGG-aminoluciferin, luciferase luminescence interference; actives 39% (n = 6,200); inhibition, % at 12.5 µM; AID 488919;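 active = mean inhibition above about 50% when retested at one dose, limit read from the data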
Each line names hits and unclear results; the compound was inactive in the other large screens (follow-up assays come after a bar, where shown).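 Rule for the calls, unless noted: active = mean inhibition above about 50% in the one-dose retest (limit read from the data); inactive = the rest.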

COCC#Cc1ccc2c(c1)O[C@@H](CN(C)C(=O)Nc1ccc(OC)cc1)[C@H](C)CN([C@H](C)CO)S2(=O)=O	none (no result: SENP6 inh, SENP8 block-1, SENP7 block)
O=C(O)c1ccc(N2Cc3ccccc3C2)cc1O	SENP6 inh 70, SENP8 block-1 65 | SENP8 confirm inactive | SENP6 conf 71 | SENP7 conf 89 | Casp3 select 90 | Luc interf 75
CC(=O)Cc1nsc(NC(=O)c2ccc(-c3ccccc3Cl)o2)n1	SENP8 block-1 57.4 | SENP8 confirm 82.7 | SENP6 conf 79.2 | SENP7 conf 92.1 | Casp3 select 66.4 | Luc interf 66.0
COc1ccc(Cn2c(C3CC3)nc3ccc(NC(=O)c4cccnc4)cc3c2=O)cc1	none
CCC(=O)Nc1ccc(OCc2nc3ccccc3s2)cc1	SENP8 block-1 75.5, SENP7 block 74.9 | SENP8 confirm inactive | SENP6 conf 80.5 | SENP7 conf 96.1 | Casp3 select 75.0 | Luc interf inactive
CCCOc1ccc(OCCSc2ncccn2)cc1	SENP6 inh 77.8, SENP7 block 65.2 | SENP8 confirm inactive | SENP6 conf 54.4 | SENP7 conf 86.5 | Casp3 select 52.8 | Luc interf inactive
COc1ccc2cc1Oc1ccc(cc1)C[C@H]1c3cc(c(OC)cc3CCN1C)Oc1c(OC)c(OC)cc3c1[C@@H](C2)N(C)CC3	SENP6 inh 58.2, SENP8 block-2 76.2 | SENP8 confirm inactive | SENP6 conf inactive | SENP7 conf inactive | Casp3 select inactive | Luc interf inactive
COc1ccc(NC(=O)Nc2ccc3c(c2)CCC3)cc1OC	none
Cc1ccccc1NCCC(=O)Nc1ccc(Cl)cc1	none
O=C(CSc1nc2ccccc2o1)c1ccccc1	SENP6 inh 66.9, SENP7 block 70.9 | SENP8 confirm 68.3 | SENP6 conf 69.1 | SENP7 conf 84.6 | Casp3 select 61.2 | Luc interf 62.2
COc1c(Cl)cccc1-c1cn2ccc(C)cc2n1	SENP6 inh 90, SENP8 block-1 84, SENP7 block 94 | SENP8 confirm 90 | SENP6 conf 91 | SENP7 conf 100 | Casp3 select 90 | Luc interf inactive
CN(C(=O)Nc1ccccc1)C1CCCc2ccccc21 (centres undefined)	none
CSc1ccc(C(=O)N2CCC(n3nccc3NC(=O)C3CC3)CC2)cc1	none
N/C(=N\OC(=O)c1ccc(F)cc1)c1ccccc1	SENP6 inh 97, SENP8 block-1 91, SENP7 block 98 | SENP8 confirm 96 | SENP6 conf 96 | SENP7 conf 102 | Casp3 select 97 | Luc interf 94
CC(C)C(=O)Nc1ccc2nn(-c3ccccc3)nc2c1	SENP7 block 51 | SENP8 confirm inactive | SENP6 conf inactive | SENP7 conf 71 | Casp3 select inactive | Luc interf inactive
CC(C)NC(=O)C1C(c2ccc(C(F)(F)F)cc2)=Nc2ccccc2N1C(=O)c1cccc(C(F)(F)F)c1 (centres undefined)	none (no result: SENP6 inh, SENP8 block-1, SENP7 block)
C/C(=C\C(=O)c1ccc(C)cc1)Nc1cccc(O)c1	SENP6 inh 84, SENP8 block-1 76 | SENP8 confirm 82 | SENP6 conf 87 | SENP7 conf 98 | Casp3 select 70 | Luc interf 88
O=C(O)CC(C(=O)Nc1ccc(Cl)cc1)N1CCCCCC1 (centres undefined)	none
CC1=CCC2C(=O)N(c3ccc4ccccc4n3)C(=O)C2C1 (centres undefined)	none
CC1C(C#N)=C(N)OC2=C1C(=O)CC(c1ccccc1)C2 (centres undefined)	none
CC(C)[C@@H]1Cc2[nH][nH]c(=O)c2[C@H](c2ccc(F)cc2)O1	none (no result: SENP6 inh, SENP8 block-1, SENP7 block)
COc1cccc(-c2nc(-c3ccc(NC(=O)c4ccncc4)cc3)no2)c1	none
N#Cc1c(Nc2ccc(Cl)cc2)s[nH]c1=O	SENP6 inh 58.6 | SENP8 confirm 56.0 | SENP6 conf inactive | SENP7 conf 84.7 | Casp3 select 68.7 | Luc interf inactive
CCOC(=O)c1cc(-c2ccc(C)o2)n[nH]1	none
COc1cccc(Nc2nc(C(N)c3ccccc3)cs2)n1 (centres undefined)	none (no result: SENP6 inh, SENP8 block-1, SENP7 block)
COc1ccccc1C(=O)Nc1ccc2c(c1)CCCN2C(=O)c1cccs1	SENP6 inh 54, SENP7 block 55 | SENP8 confirm 66 | SENP6 conf 64 | SENP7 conf 84 | Casp3 select 65 | Luc interf 58
Cc1cc(C)c(C#N)c(SCC(=O)N(CCC#N)c2ccc3c(c2)OCCO3)n1	none
COc1cccc(COc2ccc3c(C)cc(=O)oc3c2)c1	SENP6 inh 77, SENP8 block-1 68, SENP7 block 71 | SENP8 confirm inactive | SENP6 conf 75 | SENP7 conf 90 | Casp3 select 65 | Luc interf 62
COc1ccc(NC(=S)N(CCO)Cc2cc3c(C)cc(C)cc3[nH]c2=O)cc1	SENP6 inh 89 | SENP8 confirm inactive | SENP6 conf inactive | SENP7 conf inactive | Casp3 select inactive | Luc interf inactive
O=C(Nc1nccs1)c1ccc(-c2ccccc2Cl)o1	SENP6 inh 78.9, SENP8 block-1 61.7, SENP7 block 70.0 | SENP8 confirm 65.6 | SENP6 conf 69.0 | SENP7 conf inactive | Casp3 select inactive | Luc interf inactive
c1ccc(-c2ccc(-c3nc(-c4ccccn4)no3)cc2)cc1	SENP6 inh 98, SENP8 block-1 97, SENP7 block 98 | SENP8 confirm inactive | SENP6 conf 74 | SENP7 conf 81 | Casp3 select 97 | Luc interf inactive
CCSc1nnc(Cc2cc(=O)[nH]c(=O)[nH]2)n1-c1cc(C)ccc1C	SENP6 inh 53.1 | SENP8 confirm inactive | SENP6 conf inactive | SENP7 conf inactive | Casp3 select inactive | Luc interf inactive

Screening results deposited in PubChem BioAssay by Sanford-Burnham Center for Chemical Genomics.
